Test results from ChEMBL document CHEMBL2150931, “Design, synthesis, and biological activity of a novel series of human sirtuin-2-selective inhibitors” (J Med Chem, 2012).

Experiments:
[1] = target: T1, NAD-dependent protein deacetylase sirtuin-2 (Homo sapiens) (UniProt Q8IXJ6); assay: Inhibition of SIRT2 in human HCT116 cells assessed as increase in acetylated alpha-tubulin after 8 hrs by Western blot analysis; assay type: cell-based; settings: HCT-116
T1 sequence (whole entry): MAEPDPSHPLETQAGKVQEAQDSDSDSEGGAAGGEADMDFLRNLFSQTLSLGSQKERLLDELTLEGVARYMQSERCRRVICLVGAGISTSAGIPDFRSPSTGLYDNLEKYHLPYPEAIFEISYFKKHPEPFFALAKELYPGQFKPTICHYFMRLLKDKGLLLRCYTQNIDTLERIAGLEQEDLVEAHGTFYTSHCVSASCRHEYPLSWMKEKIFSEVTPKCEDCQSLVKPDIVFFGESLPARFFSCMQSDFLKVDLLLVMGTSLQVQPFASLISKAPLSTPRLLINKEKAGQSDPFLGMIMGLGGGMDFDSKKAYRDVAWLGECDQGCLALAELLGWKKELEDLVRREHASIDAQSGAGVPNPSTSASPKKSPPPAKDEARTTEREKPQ
How it was run: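 HCT116 cells grown in McCoy's 5A with 10% FBS. 5×10⁵ cells exposed 8 h to compound at 1 or 10 μM, alongside 20 μM etoposide. SDS lysates equalized by Bradford assay and run on 15% SDS-PAGE, then blotted onto nitrocellulose. Blots probed overnight at 4 °C for acetyl-p53, p53, acetyl-α-tubulin and α-tubulin, and detected by ECL. Signal given as acetylated/total protein ratio.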

[2] = target: Histone deacetylase 4 (Homo sapiens, UniProt P56524); assay: Inhibition of HDAC4
[3] = target: Cytochrome P450 2D6 (Homo sapiens, UniProt P10635); assay: Inhibition of CYP2D6; assay type: ADME
[4] = target: T2, Histone deacetylase 11 (Homo sapiens, UniProt Q96DB2); assay: Inhibition of HDAC11
T2 sequence (Q96DB2 whole entry): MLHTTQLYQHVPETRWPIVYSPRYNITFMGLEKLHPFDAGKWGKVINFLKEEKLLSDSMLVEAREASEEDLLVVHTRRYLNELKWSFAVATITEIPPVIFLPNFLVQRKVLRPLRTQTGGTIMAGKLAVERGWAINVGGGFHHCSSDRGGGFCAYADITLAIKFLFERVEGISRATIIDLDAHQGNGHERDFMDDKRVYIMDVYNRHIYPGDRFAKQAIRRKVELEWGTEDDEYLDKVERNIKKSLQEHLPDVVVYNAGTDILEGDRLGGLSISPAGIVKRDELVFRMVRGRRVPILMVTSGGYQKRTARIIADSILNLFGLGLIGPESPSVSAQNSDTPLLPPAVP

[5] = target: T3, Protein deacetylase HDAC6 (Homo sapiens, UniProt Q9UBN7); assay: Inhibition of HDAC6
T3 sequence (Q9UBN7 whole entry): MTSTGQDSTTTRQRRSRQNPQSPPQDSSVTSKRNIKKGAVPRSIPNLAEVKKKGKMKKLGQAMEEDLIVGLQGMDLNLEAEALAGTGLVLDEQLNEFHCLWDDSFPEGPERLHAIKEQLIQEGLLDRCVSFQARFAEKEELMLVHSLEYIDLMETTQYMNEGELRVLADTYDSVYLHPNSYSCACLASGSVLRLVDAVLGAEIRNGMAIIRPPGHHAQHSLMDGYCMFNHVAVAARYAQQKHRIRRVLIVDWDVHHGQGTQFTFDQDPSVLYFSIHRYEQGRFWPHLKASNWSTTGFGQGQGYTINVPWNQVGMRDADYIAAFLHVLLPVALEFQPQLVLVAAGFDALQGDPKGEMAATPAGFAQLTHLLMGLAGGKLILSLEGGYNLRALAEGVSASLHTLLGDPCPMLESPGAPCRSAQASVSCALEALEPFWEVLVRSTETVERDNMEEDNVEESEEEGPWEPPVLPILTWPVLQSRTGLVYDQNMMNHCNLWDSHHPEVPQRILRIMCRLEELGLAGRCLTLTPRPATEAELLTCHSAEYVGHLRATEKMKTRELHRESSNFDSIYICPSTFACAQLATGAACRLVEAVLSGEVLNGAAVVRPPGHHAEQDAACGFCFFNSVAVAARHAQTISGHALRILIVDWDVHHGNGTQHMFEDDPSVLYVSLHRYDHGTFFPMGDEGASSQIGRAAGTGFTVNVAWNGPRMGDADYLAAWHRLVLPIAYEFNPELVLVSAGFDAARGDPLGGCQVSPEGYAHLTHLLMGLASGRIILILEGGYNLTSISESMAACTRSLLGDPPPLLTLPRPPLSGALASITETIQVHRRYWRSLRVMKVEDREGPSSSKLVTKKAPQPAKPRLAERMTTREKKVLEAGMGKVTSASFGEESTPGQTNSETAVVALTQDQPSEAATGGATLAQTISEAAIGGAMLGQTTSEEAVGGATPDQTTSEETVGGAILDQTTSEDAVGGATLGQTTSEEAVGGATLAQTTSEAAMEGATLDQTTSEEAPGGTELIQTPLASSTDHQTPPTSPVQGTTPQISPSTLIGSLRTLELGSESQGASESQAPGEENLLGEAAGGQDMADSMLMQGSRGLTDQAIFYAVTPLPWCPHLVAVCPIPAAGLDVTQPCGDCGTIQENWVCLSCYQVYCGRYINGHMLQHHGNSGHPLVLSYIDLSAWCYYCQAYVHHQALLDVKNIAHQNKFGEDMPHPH

Sequence of Cytochrome P450 2D6 (P10635 whole entry): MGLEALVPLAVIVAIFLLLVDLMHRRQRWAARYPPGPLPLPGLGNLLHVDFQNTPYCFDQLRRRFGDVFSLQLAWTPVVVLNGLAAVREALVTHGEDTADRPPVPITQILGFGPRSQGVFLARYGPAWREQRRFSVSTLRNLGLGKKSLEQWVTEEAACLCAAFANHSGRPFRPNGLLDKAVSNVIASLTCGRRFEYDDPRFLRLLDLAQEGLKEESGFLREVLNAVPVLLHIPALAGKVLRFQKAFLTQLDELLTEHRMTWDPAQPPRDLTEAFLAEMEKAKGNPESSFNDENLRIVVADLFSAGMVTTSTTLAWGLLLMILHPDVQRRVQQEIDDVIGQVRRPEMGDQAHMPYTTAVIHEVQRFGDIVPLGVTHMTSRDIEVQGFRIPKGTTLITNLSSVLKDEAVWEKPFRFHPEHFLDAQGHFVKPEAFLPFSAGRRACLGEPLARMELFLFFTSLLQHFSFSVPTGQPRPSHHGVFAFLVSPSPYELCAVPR
Sequence of Histone deacetylase 4 (P56524 whole entry): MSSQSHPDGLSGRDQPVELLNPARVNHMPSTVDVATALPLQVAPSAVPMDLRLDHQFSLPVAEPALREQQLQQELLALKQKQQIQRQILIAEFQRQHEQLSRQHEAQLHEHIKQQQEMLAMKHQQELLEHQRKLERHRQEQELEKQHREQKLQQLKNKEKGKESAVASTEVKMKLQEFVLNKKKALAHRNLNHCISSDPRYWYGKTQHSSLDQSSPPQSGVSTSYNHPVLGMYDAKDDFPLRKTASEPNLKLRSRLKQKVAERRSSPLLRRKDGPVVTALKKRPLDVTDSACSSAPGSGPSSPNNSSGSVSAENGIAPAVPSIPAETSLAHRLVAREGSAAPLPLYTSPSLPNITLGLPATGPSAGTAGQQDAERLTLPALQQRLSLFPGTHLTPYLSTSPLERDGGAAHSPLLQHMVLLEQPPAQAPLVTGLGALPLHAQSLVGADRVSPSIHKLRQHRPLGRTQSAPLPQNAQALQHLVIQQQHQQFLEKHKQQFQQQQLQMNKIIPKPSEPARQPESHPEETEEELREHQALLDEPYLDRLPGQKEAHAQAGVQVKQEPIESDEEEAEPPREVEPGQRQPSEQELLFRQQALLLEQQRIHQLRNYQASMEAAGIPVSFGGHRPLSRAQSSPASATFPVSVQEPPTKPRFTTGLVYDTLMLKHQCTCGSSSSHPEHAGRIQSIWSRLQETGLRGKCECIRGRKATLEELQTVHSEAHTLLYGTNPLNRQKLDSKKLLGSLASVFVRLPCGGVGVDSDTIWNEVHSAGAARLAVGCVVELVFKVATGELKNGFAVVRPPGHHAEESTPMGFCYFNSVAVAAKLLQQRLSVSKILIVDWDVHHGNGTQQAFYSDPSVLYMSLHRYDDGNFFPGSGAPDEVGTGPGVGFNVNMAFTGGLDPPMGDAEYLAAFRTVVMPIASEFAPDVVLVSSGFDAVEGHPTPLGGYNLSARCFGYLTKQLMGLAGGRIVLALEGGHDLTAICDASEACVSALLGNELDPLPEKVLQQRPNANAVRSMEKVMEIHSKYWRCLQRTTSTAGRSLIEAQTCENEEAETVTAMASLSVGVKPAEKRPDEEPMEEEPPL

## NC(=O)c1ccccc1Nc1cccc(OCCc2ccccc2)c1
[1]
  inhibition: Dose-dependent effect
[2]
  IC50: > 30 µM
[3]
  IC50: > 10 µM
[4]
  IC50: > 30 µM
[5]
  IC50: > 30 µM
